Rows were chosen to be rich in hits. Some 3.6% of all compounds tested hit in one or more screens of this group.
Yeast lifespan up: yeast lifespan extension. 130,000 compounds, 0.68% hits. AID 775. inhibition of the nicotinamide effect, % at 10 µM. S. cerevisiae growth with nicotinamide, OD615; deaD strain in restrictive glucose medium;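 active = inhibition above a set limit, placed 3 SD over the median of all compounds, cut at about 26% in these data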;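 also: 0% = nicotinamide-treated wells and 100% = cells grown without nicotinamide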
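Measured by: optical density (absorbance) at 615 nm; System: modified budding yeast, DeaD strain; Medium: restrictive CSMM-D dextrose medium; Timing: 4 h preincubation then 48 h treatment at 30 °C.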
Yeast growth inh: reduces growth of yeast BB579 in restrictive medium. S. cerevisiae BB579 growth, OD615, 48 h. inhibition, % at 10 µM. 140,000 compounds, 0.51% hits. AID 804;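 active = inhibition above a set limit, 3 SD over the mean compound inhibition, cut at about 44% in these data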
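Material: Saccharomyces cerevisiae DeaD strain BB579, replicative lifespan model yeast; buffer or medium: CSMM-D restrictive synthetic medium containing dextrose (glucose); compound: 10 µM single dose, DMSO 0.25%; timing: 48 h compound exposure at 30 °C after 4 h preincubation; signal: turbidity as optical density at 615 nm; benchmarks: positive control amphotericin B 10 µg/mL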
Phagocytosis inh: macrophage phagocytosis inhibition | J774A.1 macrophage IgG-bead phagocytosis, imaging | inhibition, % at 5 µM | 110,000 compounds, 0.07% hits;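 active = inhibition above the mean of the plate negative controls plus 5 SD, cut at about 13% in these data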;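 also: phagocytic index as fraction of beads internalized from green versus red external bead signal; plate controls were DMSO negative control for no effect and cytochalasin-D positive control for full effect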
Measles CPE: protection of cells from measles virus | Measles virus-infected cells, CPE protection, absorbance | protection (pct of control), % at 4 µM | 140,000 compounds, 1.5% hits | AID 841; in the data active = protection mostly above about 24%, no sharp cut-off; inactive = mostly below about 26%
RAM network inh: inhibitors of the yeast RAM network | S. cerevisiae dse1pr::URA3 reporter, 5-FOA growth OD615, 2 d; analog-sensitive cbk1-as2 kinase mutant strain | inhibition, % at 50 µM | 190,000 compounds, 1.8% hits | AID 868;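 active = inhibition above a set limit, 3 SD over mean compound inhibition, cut at about 8.4% in these data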;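 also: 0% = DMSO-only wells with no growth and 100% = 10 µM 1-NA-PP1 full growth; inhibition rescues growth on 5-FOA so higher OD means more RAM inhibition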
RAM 5-FOA: RAM network inhibition, efflux-deficient strain; shares compounds with RAM network inh; S. cerevisiae efflux-deficient reporter strain, 5-FOA growth OD615, 2 days; max inhibition, %; 1,200 tested, under 10 active; call rule not given here;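 also: plate controls were vehicle for no effect and reference inhibitor for full effect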
* = called active by the depositor; . = not tested or not shown.

SMILES | Yeast lifespan up | Yeast growth inh | Phagocytosis inh | Measles CPE | RAM network inh | others
CN1CCN(C(=O)COc2ccc3ccccc3c2Br)CC1 | 0 | -41 | -1 | 15 | 2
O=C1NC(=O)N(CCC2=CCCCC2)C(=O)/C1=C\c1cccs1 | 63* | 2 | . | 3 | 5
CC(C)OC(=O)C1C(=O)NC2(C)CC1c1ccccc1O2 (configuration not stated) | -4 | 20 | 0 | 6 | 2
Cc1cccc(NP(=O)(Oc2ccccc2F)Oc2ccccc2F)c1 | 10 | -43 | -15 | 13 | 16* | RAM 5-FOA=2
COc1ccccc1CCNCc1cc2c(cc1[N+](=O)[O-])OCO2 | -12 | -8 | -1 | 1 | -1
Cc1ccc(OCC(=O)Nc2ccc(Cl)cc2C(=O)c2ccccc2)cc1 | -1 | -11 | -9 | 14 | 9.4*
O=C1/C(=C\c2ccc([N+](=O)[O-])cc2)N2CCC1CC2 | 35* | -41 | -4 | 5 | 1
CN(C)C=C1C(=O)N(C2CCCCC2)C(=O)N(C2CCCCC2)C1=O | 39* | -33 | . | 12 | 1
CC(C)CC1C(C#N)=C(N)Oc2c1c(=O)oc1ccccc21 (configuration not stated) | 18 | -87 | 0 | 7 | 0
CN1CCc2nc3ccc(F)cc3c(C(N)=O)c2C1 | -9 | 5 | . | 7 | 0
CC(C)[C@H]1C(=O)O[C@H](C(C)C)C(=O)N(C)[C@@H](C(C)C)C(=O)O[C@H](C(C)C)C(=O)N(C)[C@@H](C(C)C)C(=O)O[C@H](C(C)C)C(=O)N1C | . | . | . | . | 2
O=P(NCc1ccccc1)(Oc1ccccc1)Oc1ccccc1 | 27* | -7 | -4 | 5 | 1
O=C(N/N=C/c1c(O)n(CCc2ccc(F)cc2)c(=O)[nH]c1=O)c1ccncc1 | . | . | . | . | 8.6*
Cc1cc(Br)ccc1N1C(=O)CC(=O)NC1=O | . | 3 | 0 | 38* | 1
CC12CNCC(C)(CNC1)C2O (configuration not stated) | -13 | -17 | . | 2 | 0
Cc1ccc(CC(=O)N2CCN(Cc3ccccc3)CC2)cc1 | . | . | . | . | 0
C=CCSC1=N/C(=C\c2cc(OC)c3c(c2)OCO3)C(=O)S1 | -3 | -35 | 0 | 6 | 12* | RAM 5-FOA=3
CC(C)N1C(=O)/C(=C/C=C/c2ccco2)C(=O)N(Cc2ccco2)C1=O | 50 | -37 | -1 | 26* | 6
CCCCn1c(=O)c(C(=O)Nc2nc3ccccc3[nH]2)c(O)c2ccccc21 | . | . | -1 | . | .
CC(=NCC1CCCO1)c1c(O)n(Cc2ccccc2)c(=O)[nH]c1=O (configuration not stated) | 2 | -54 | 0 | 36* | 1
CN1CCN(c2ccc(C(N)=O)cc2N)CC1 | -4 | -26 | 1 | 23 | 4
COc1cccc(NP(=O)(Oc2ccc(Cl)cc2)Oc2ccc(Cl)cc2)c1 | 4 | -29 | -9 | 8 | 15* | RAM 5-FOA=5
COc1ccc(CN2CCCC(C(=O)c3sccc3C)C2)cc1O (configuration not stated) | . | . | . | . | 2
O=C1NC(=S)NC(=O)C1=Cc1cccn1-c1ccc(O)cc1 | . | . | . | . | 8
COc1ccccc1OP(=O)(Nc1cccnc1)Oc1ccccc1OC | -1 | 9 | -7 | 15 | 2
SMILES | Yeast lifespan up | Yeast growth inh | Phagocytosis inh | Measles CPE | RAM network inh | others
C=CCn1c(=O)c(C=Nc2c(OC)cccc2[N+](=O)[O-])c(O)n(CCCC)c1=O | -4 | -60 | -5 | 5 | 2
CN1CCC2(CC1)C(C#N)=C(N)NC(S)=C2C#N | 40* | -13 | -11 | 6 | 3
CCn1nc(-c2cccs2)nc2c(=O)n(C)c(=O)nc1-2 | -15 | 100* | -2 | 6 | 0
CSc1ccc(C(=O)C2CCCN(CCCn3cccn3)C2)cc1 (configuration not stated) | . | . | . | . | 1
Cc1ccc(N(C)C(=O)Oc2ccc(C(=O)c3ccc(Cl)cc3)cc2)cc1 | 82* | -18 | 0 | 14 | 4
N[C@@H](Cc1c[nH]c2ccccc12)c1nnc(SCc2ccccc2)o1 | -9 | -48 | 2 | 45* | 4
CC12CCC3C(CCC4C/C(=N/O)CCC43C)C1CCC2O (configuration not stated) | 5 | -8 | 0 | 41* | -1
CC(=NCc1cccnc1)c1c(O)n(-c2ccccc2)c(=O)[nH]c1=O | -17 | -41 | 0 | 8 | 2
CC/C(=N\Nc1ccccc1)c1c(O)n(C)c(=O)n(C)c1=O | 5 | -3 | -3 | 28* | -1
CCOc1ccc2nc(N=Nc3c(O)[nH]c(=S)[nH]c3=O)sc2c1 | . | . | . | . | 12* | RAM 5-FOA=6
CN1C(=O)/C(=C/c2cccn2-c2ccc3ccccc3c2)C(=O)NC1=S | 49* | -10 | -2 | 5 | 15* | RAM 5-FOA=4
O=C(O)c1cccc2c1NC(C(=O)O)C1CC(Sc3ccccc3[N+](=O)[O-])C(Cl)C21 (configuration not stated) | -1 | -18 | -8 | 16 | 15* | RAM 5-FOA=7
Cc1ccc(NP(=O)(Oc2ccccc2F)Oc2ccccc2F)cc1C | 14 | -36 | -4 | 1 | 17* | RAM 5-FOA=2
COc1ccc(/C=C2/C(=O)N(Cc3ccco3)C(=O)N(C(C)C)C2=O)cc1 | 7 | -26 | -1 | 8 | 0
O=C(Oc1ccc([N+](=O)[O-])cc1)N1CCC(N2CCCCC2)CC1 | -3 | -2 | . | 35 | 1
Cc1ncc(CN2CCCC(C(=O)c3ccc(C(C)(C)C)cc3)C2)s1 (configuration not stated) | . | . | . | . | 0
CN1C(=O)C(=Cc2ccc(SC3CCCCC3)o2)C(=O)N(C)C1=O | . | . | . | . | 4
Cc1ccnc(-n2c(C)cc(C=C3C(=O)N(C)C(=S)N(C)C3=O)c2C)c1 | 30* | -29 | -5 | 12 | 1
CCCCn1c(=O)c(C=Nc2cccnc2Cl)c(O)n(CCCCl)c1=O | 13 | -29 | 4 | 18 | 6
COCCCN1CCN(c2nnc3n2-c2sc(Br)cc2C(c2ccccc2Cl)=NC3)CC1 | 50* | -26 | . | 6 | 0
CCC(=NCc1cccnc1)c1c(O)n(Cc2ccccc2)c(=O)[nH]c1=O | -10 | -9 | -1 | 2 | 1
Cc1c(/C=N/O)c2ccccc2n1C | . | -16 | . | 7 | 0
CCCCn1c(=O)c(C(=O)Nc2cnccn2)c(O)c2ccccc21 | 80* | -36 | -1 | 3 | -1
Cc1ccc(-n2c(/C=C/c3ccc4c(c3)OCO4)nc3ccccc3c2=O)cc1 | 14 | -30 | -3 | 26* | 4
CCN(CC)CC(=O)Nc1ccc(Cl)cc1C(=O)c1ccccc1 | . | 2 | . | 1 | 1
C[C@]12CC[C@@H](O)C[C@@H]1CC[C@@H]1[C@@H]2CC[C@]2(C)[C@@H](O)CC[C@@H]12 | 29* | -45 | . | 12 | 4
